Results as given in ChEMBL document CHEMBL1137851, “2-Substituted benzoxazinone analogues as anti-human coronavirus (anti-HCoV) and ICAM-1 expression inhibition agents” (Bioorg Med Chem Lett, 2004).
In brackets after ≈: the same amount, converted by molar mass. Numbered stars: 1 amine (or outer) side, 2 acyl side, 3 side chain; on linkers, the order of the positions; unused ones are H or OH. Bridge positions count the residues as written; N and C are the ends. Square brackets hold non-standard residues; d marks the D form. Peptide text beside a SMILES is read from it. I, II: the chains in the order shown. Actinocin(1to9) = Cc1c2oc3c(C)ccc(C(=O)[*:2])c3nc-2c(C(=O)[*:1])c(N)c1=O; NMeV = CN[C@H](C(=O)O)C(C)C; Sar = CNCC(=O)O

Legend:
MRC5 [1] = assay: inhibitory concentration against anti-human coronavirus (HCoV) was determined in MRC-5 cells (human fibroblasts); type: functional, cell-based
Method in brief: (§1)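 MRC-5 human fibroblasts (1.0×10^5 cells/mL in 3% FBS-DMEM) seeded and held 24 h at 37 °C, then infected with HCoV strain 229E at 20 TCID₅₀/well for 2 h at 37 °C. Compound added afterwards at various concentrations, in triplicate. Cell viability read by XTT after 4 days at 37 °C. Actinomycin D served as positive control.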

MRC5 [2] = assay: inhibitory concentration against anti-human coronavirus (HCoV) was determined in MRC-5 cells (human fibroblasts); Inactive; type: functional, cell-based; method in brief: as §1
[3] = Effective dose for inhibition of intercellular adhesion molecule 1 (ICAM 1) expression; type: functional

Row | Compound | IC50 (MRC5 [1]) | IC50 (MRC5 [2]) | ED50 [3]
1 | COc1cccc2c(=O)oc(-c3ccccc3)nc12 | 6.83 µg/mL (≈ 27 µM) |  | 
2 | O=c1oc(-c2ccccc2Br)nc2c1ccc1ccccc12 |  | Not Active | 
3 | O=c1oc(-c2ccccc2F)nc2c1ccc1ccccc12 |  | Not Active | 
4 | COc1cccc2c(=O)oc(-c3ccc(Cl)cc3)nc12 | 7.59 µg/mL (≈ 26.4 µM) |  | 0.5 µg/mL (≈ 1.74 µM)
5 | COc1cccc2c(=O)oc(-c3ccccc3F)nc12 | 1.92 µg/mL (≈ 7.08 µM) |  | 
6 | COc1cccc2c(=O)oc(-c3cccc(Cl)c3)nc12 | 5.06 µg/mL (≈ 17.6 µM) |  | 
7 | O=c1oc(-c2ccccc2Cl)nc2c1ccc1ccccc12 |  | Not Active | 
8 | COc1cccc2c(=O)oc(-c3ccccc3Cl)nc12 | 5.79 µg/mL (≈ 20.1 µM) |  | 
9 | Cc1c2oc3c(C)ccc(C(=O)N[C@@H]4C(=O)N[C@H](C(C)C)C(=O)N5CCC[C@H]5C(=O)N(C)CC(=O)N(C)[C@@H](C(C)C)C(=O)O[C@@H]4C)c3nc-2c(C(=O)N[C@@H]2C(=O)N[C@H](C(C)C)C(=O)N3CCC[C@H]3C(=O)N(C)CC(=O)N(C)[C@@H](C(C)C)C(=O)O[C@@H]2C)c(N)c1=O [DACTINOMYCIN] (I: T[dV]P[Sar][NMeV] / II: T[dV]P[Sar][NMeV]; ester I:1-I:C, II:1-II:C; linker I:N-II:N via Actinocin(1to9)) | 0.02 µg/mL (≈ 0.0159 µM) |  | 
10 | COc1cccc2c(=O)oc(-c3ccc(Br)cc3)nc12 | 6.08 µg/mL (≈ 18.3 µM) |  | 1 µg/mL (≈ 3.01 µM)
11 | COc1cccc2c(=O)oc(-c3ccccc3Br)nc12 |  | Not Active | 
